Here are results for five compounds from paper PMC4981430 (Neuropharmacology, 2016).

Where two headings read alike, the source gives them in different places. A value given as a limit tells only on which side of the number the result lay.

One data set has as its target α3β3γ2 GABAARs (Rattus norvegicus, UniProt P18508+P20236). Description: Whole-cell patch-clamp, potentiation of GABA. Type of data set: cell-based.
In data set [1] the target is T1, α2β3γ2 GABAARs (Rattus norvegicus, UniProt P18508+P23576). Description: Whole-cell patch-clamp, potentiation of GABA. The data set is classed as cell-based. The settings on record: for Emax: HEK293, read-out: Electrophysiology Emax (potentiation).
T1 sequence (P23576 29-451): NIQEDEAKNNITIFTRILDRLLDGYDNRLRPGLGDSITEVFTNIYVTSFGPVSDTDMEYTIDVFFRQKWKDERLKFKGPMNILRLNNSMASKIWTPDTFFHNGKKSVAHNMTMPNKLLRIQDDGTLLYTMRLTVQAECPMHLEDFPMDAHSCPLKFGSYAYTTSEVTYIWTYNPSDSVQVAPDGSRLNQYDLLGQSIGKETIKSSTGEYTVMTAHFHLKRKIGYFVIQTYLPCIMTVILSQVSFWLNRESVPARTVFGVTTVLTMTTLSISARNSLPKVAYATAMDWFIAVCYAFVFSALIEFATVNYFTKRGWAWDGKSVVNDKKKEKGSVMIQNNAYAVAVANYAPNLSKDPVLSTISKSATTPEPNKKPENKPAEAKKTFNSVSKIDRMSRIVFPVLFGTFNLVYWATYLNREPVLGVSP
T1 sequence (P63079 26-473 partner): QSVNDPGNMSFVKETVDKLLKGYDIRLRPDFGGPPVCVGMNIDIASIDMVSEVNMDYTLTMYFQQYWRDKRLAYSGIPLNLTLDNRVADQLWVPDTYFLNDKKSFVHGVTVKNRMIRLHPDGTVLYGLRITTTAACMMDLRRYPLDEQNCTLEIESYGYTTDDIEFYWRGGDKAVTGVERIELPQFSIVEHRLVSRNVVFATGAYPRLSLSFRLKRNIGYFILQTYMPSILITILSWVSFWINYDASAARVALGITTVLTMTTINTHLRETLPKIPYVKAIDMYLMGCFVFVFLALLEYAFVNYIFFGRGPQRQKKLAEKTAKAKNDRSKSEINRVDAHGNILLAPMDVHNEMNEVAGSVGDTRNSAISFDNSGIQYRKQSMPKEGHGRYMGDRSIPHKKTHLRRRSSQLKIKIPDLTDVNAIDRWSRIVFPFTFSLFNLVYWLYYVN
T1 sequence (P18508 39-466): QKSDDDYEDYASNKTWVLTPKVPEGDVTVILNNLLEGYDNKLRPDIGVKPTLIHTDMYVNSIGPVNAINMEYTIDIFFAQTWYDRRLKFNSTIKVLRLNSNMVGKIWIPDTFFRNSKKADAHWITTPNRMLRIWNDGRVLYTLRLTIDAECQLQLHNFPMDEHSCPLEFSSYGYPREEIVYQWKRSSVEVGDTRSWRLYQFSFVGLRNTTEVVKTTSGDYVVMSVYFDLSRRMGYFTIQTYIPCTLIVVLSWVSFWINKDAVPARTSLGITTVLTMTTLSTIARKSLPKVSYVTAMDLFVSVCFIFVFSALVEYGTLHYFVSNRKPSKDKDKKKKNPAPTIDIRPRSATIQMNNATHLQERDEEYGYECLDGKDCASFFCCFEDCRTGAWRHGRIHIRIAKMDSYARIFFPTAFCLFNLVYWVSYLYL
Another data set relates to human GABAARs. The note with it: human GABAARs in Xenopus laevis oocytes; ref Hammer et al., 2015; cited from earlier work.
The target in data set [2] is T2, α1β2γ2 GABAARs (Rattus norvegicus, UniProt P18508+P62813). Description: Whole-cell patch-clamp, potentiation of GABA. The data set is classed as cell-based. The settings on record: for Emax: HEK293, read-out: Electrophysiology Emax (potentiation).
T2 sequence (P62813 28-455): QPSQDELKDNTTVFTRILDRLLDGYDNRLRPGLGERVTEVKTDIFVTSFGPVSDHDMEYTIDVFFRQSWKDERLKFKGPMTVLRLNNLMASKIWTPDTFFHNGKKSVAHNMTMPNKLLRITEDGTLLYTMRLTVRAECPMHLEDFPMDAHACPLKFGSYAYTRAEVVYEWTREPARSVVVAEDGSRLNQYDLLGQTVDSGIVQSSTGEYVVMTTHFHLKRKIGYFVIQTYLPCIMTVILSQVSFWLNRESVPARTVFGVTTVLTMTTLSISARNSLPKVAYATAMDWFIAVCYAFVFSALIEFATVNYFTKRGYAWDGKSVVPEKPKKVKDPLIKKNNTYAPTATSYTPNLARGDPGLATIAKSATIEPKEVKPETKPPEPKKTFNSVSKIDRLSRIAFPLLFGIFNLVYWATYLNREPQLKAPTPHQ
T2 sequence (P63138 25-474 partner limits assumed): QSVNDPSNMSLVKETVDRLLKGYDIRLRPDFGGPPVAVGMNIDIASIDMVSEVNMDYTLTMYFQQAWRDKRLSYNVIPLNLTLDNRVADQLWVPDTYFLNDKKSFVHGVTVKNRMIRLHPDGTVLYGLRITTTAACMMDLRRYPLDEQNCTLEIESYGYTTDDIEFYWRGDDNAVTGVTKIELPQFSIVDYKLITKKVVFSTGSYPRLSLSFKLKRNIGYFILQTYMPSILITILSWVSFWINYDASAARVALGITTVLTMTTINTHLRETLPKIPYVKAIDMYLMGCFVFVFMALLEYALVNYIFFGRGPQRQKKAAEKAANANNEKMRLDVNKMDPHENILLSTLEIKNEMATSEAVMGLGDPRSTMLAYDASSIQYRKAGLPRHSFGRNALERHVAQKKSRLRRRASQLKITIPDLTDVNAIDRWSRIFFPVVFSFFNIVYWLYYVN
T2 sequence (P18508 39-466): as the sequence (P18508 39-466) above
Data set [3] deals with α1β2γ2, α2β3γ2, α3β3γ2 and α5β2γ2 GABAARs. The data set can be described thus: Whole-cell patch-clamp in HEK293 cells, statements across the GABAAR subtypes. Type of data set: cell-based, rat. The note with it: up to 3 μM for DZP, and 20 μM for CBZ and NDMC.
Data set [4] deals with T1, α2β3γ2 GABAARs. Description: [3H]flunitrazepam binding to membranes of transfected HEK293 cells, α2β3γ2.
Another data set deals with α5β2γ2 GABAARs (Rattus norvegicus, UniProt P18508+P19969). Description: Whole-cell patch-clamp, potentiation of GABA. The data set is classed as cell-based. The note with it: for Emax: HEK293, read-out: Electrophysiology Emax (potentiation).
Sequence of α5β2γ2 GABAARs (P19969 32-464 limits assumed): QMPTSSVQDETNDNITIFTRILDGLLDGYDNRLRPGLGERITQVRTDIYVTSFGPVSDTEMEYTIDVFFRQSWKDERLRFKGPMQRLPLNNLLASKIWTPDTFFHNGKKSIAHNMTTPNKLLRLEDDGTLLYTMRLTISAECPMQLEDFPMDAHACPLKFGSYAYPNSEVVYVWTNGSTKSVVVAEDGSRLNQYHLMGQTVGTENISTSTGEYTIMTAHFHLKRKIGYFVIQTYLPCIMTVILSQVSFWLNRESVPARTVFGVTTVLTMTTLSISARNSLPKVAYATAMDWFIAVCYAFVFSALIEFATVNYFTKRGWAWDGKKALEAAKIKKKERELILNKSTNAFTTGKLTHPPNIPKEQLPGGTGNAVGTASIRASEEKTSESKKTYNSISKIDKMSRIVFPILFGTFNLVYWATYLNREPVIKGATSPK
Sequence of α5β2γ2 GABAARs (P63138 25-474 partner limits assumed): as the sequence (P63138 25-474 partner limits assumed) above
Sequence of α5β2γ2 GABAARs (P18508 39-466): as the sequence (P18508 39-466) above
Data set [5] concerns the target T2, α1β2γ2 GABAARs. Description: [3H]flunitrazepam binding to membranes of transfected HEK293 cells, α1β2γ2.
In data set [6] the test system is CCI model of neuropathic pain, mechanical hyperalgesia. The data set can be described thus: Mechanical hyperalgesia. The data set is classed as in vivo, mouse. The note with it: GABAAR α1(H→R) point-mutated mice, von-Frey filament stimulation, p.o. In short, it runs like this: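 Left sciatic nerve constricted proximal to the trifurcation with three loose 5-0 silk ligatures. Mice 7–10 weeks old, both sexes, wild-type or α1(H→R) point-mutated, tested blinded 7–14 days later. Dosing p.o. as a suspension in 0.9% saline/1% Tween80. Paw withdrawal threshold measured with electronic von Frey filament #7, 3–4 readings per time point. Expressed as %MPE using pre-CCI and pre-drug thresholds.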

For data set [7], the system named is locomotor activity of mice. Description: Locomotor activity in the open field test. Type of data set: in vivo, mouse.
Data set [8] deals with recombinant α2β3γ2 GABAARs. The note with it: cited from earlier work; for Potentiation of recombinant α2β3γ2 GABAARs, relative to chlordiazepoxide: % of that of chlordiazepoxide, ref Atack et al.

Sequence of α3β3γ2 GABAARs (P20236 29-493): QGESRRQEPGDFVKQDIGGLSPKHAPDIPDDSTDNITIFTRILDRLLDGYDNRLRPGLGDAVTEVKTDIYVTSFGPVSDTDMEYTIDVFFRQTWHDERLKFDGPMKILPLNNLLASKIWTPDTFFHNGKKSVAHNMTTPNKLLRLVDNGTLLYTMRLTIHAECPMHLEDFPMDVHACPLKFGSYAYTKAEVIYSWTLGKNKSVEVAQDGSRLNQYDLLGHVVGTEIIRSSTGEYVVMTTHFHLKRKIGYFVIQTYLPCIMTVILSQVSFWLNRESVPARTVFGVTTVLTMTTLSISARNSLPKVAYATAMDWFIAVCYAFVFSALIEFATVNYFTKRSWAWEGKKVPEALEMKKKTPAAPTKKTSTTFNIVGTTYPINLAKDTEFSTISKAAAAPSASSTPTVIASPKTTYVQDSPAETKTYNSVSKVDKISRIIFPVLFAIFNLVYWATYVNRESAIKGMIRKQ
Sequence of α3β3γ2 GABAARs (P63079 26-473 partner): as the sequence (P63079 26-473 partner) above
Sequence of α3β3γ2 GABAARs (P18508 39-466): as the sequence (P18508 39-466) above

For `CN1C(=O)CC(=O)N(c2ccccc2)c2cc(Cl)ccc21` [CBZ, clobazam], the EC50 is 1100 ± 320 nM on α3β3γ2 GABAARs, 390 ± 190 nM at α2β3γ2 GABAARs [1], 610 ± 200 nM at α1β2γ2 GABAARs [2] and 500 ± 120 nM on α5β2γ2 GABAARs. Further, the results for the Emax at α2β3γ2 GABAARs [1], at α1β2γ2 GABAARs [2] and at α5β2γ2 GABAARs were 134 ± 16%, 171 ± 17% and 157 ± 11%, respectively. The α2/α1 selectivity on α2β3γ2 GABAARs [1] (determined as Emax(α2)/Emax(α1)) came out at 0.78 ± 0.12. The α2/α1 selectivity ratio with human GABAARs is on record as 1.02 ± 0.05. Further, the “Direct activation of GABAAR currents” value in data set [3] is recorded as “did not directly activate GABAAR currents”. Moreover, the values for the IC50 on α2β3γ2 GABAARs [4] and on α1β2γ2 GABAARs [5] were 390 ± 80 nM and 430 ± 130 nM, respectively.
Consider `CN1C(=O)CN=C(c2ccccc2)c2cc(Cl)ccc21` [DZP, diazepam], for which the “Electrophysiology Emax (potentiation)” value at α3β3γ2 GABAARs (α3β3γ2, GABA at EC10, mean ± SD) is recorded as 227 ± 15%. Also, the Emax amounted to 123 ± 11% at α2β3γ2 GABAARs [1], 141 ± 17% at α1β2γ2 GABAARs [2] and 100 ± 6.4% at α5β2γ2 GABAARs. The “Direct activation of GABAAR currents” value in data set [3] is “did not directly activate GABAAR currents”. The same compound had an ED50 antihyperalgesia in [6] of 3.4 ± 1.3 mg/kg. The “Dose at which reduction in locomotor activity reached statistical significance” value is ≥ 10 mg/kg in data set [7] (129X1/SvJ mice, p.o., 72-120 min) and 1 mg/kg in data set [7] (C57BL/6J mice, p.o., 72-120 min). Also, the “Effect on locomotor activity” value in data set [7] (C57BL/6J mice, 3, 10 and 30 mg kg−1 p.o., 72-120 min) is reported as “dose-dependent reduction in locomotor activity”. Moreover, the “Effect on locomotor activity in HRRR mice” value in data set [7] (HRRR triple point-mutated mice (only α1GABAARs BDZ-sensitive), 3–10 mg kg−1 p.o.) was “completely suppressed”. Besides, the “Effect on locomotor activity in RHRR mice” value in data set [7] (RHRR triple point-mutated mice (only α2GABAARs BDZ-sensitive), p.o.) was “increased locomotion”. The “Dose reducing locomotor activity in RRRR mice” value in data set [7] (quadruple point-mutated RRRR mice, p.o.) is ≥ 30 mg/kg. Besides, the ED50 sedation in data set [7] (triple (H→R) point-mutated mice, only α1GABAARs BDZ-sensitive, p.o.) is 0.59 ± 0.08 mg/kg.
For the compound `Cn1ncnc1COc1nn2c(-c3cc(F)ccc3F)nnc2cc1C(C)(C)C` [L-838,417], the “Potentiation of recombinant α2β3γ2 GABAARs” value in data set [8] (ref McKernan et al., 2000) was “about 40%”.
Take `CCn1ncnc1COc1nn2c(-c3ccccc3F)nnc2cc1C(C)(C)C` [TPA023, 7-(1,1-Dimethylethyl)-6-(2-ethyl-2H-1,2,4-triazol-3-ylmethoxy)-3-(2-fluor ophenyl)-1,2,4-triazolo[4,3-b]pyridazine]: the “Potentiation of recombinant α2β3γ2 GABAARs, relative to chlordiazepoxide” value in data set [8] (2006) is recorded as 11%.
As to `CC(C)(O)c1cnn2c(-c3ccc(F)c(-c4c(F)cccc4C#N)c3)cnc2n1` [TPA023B], in data set [8] (2011), the “Potentiation of recombinant α2β3γ2 GABAARs, relative to chlordiazepoxide” value is 38%.
